Most compounds without a hit are left out; they make up all but 3.2% or so of the library.
LEDGF integ inh: blocks HIV-1 LEDGF/p75-dependent DNA integration; TR-FRET IN-LEDGF/p75 DNA integration, Eu/Cy5; inhibition, % at 3.7 µM; 370,000 tested, 0.64% active;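 active means inhibition above the screen-wide mean plus 3 SD, cut at about 13% in these data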;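 further: signal is the Cy5 over europium emission ratio at 671 and 618 nm; 0% = plate median of compound wells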
HTRA1 inhibitor: blocks human HTRA1 serine peptidase | Q92743 | recombinant HTRA1, FP-rhodamine activity-based probe, fluorescence polarization | inhibition, % at 5.96 µM | 340,000 tested, 0.5% active | AID 504803; in the data active means inhibition above about 36%;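 further: 0% = enzyme with DMSO and 100% = wells lacking enzyme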
PRMT1 FP inh: inhibitors of human PRMT1; Q99873; recombinant PRMT1, activity-based probe fluorescence polarization; inhibition, % at 2.79 µM; 370,000 tested, 1.3% active;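 active means inhibition above about 21% made by adding two undisclosed values, limit read from the data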
Target sequence (Q99873 whole entry, looked up): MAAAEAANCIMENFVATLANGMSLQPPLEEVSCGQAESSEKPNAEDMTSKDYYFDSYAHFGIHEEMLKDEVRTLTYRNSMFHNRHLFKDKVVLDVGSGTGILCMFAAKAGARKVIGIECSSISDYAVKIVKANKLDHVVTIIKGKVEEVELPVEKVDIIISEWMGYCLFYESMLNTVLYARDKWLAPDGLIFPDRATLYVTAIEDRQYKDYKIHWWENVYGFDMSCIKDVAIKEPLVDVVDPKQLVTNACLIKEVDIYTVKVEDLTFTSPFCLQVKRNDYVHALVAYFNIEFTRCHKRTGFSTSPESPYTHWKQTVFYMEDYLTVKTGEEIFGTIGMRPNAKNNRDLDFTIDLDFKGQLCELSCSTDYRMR
ABHD4 inh: inhibits mouse alpha/beta hydrolase domain 4. AID 720543. 370,000 tested, 0.54% active. purified mABHD4, FP-Rh probe fluorescence polarization. Q8VD66. inhibition, % at 8.92 µM;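 active means inhibition exceeding the mean over every tested compound plus 3 SD, cut at about 30% in these data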;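 further: 0% = plate median of compound wells and 100% = S159A mutant with DMSO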
Target sequence (Q8VD66 whole entry, looked up, the tested form may be a part): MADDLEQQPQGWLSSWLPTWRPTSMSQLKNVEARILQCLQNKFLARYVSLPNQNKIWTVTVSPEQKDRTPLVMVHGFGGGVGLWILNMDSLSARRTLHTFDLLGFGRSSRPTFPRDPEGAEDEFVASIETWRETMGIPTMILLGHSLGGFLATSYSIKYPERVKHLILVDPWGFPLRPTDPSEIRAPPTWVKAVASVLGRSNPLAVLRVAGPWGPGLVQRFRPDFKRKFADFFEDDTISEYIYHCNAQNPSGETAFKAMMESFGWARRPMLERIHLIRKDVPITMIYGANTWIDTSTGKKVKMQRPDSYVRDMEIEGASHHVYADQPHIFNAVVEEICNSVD
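Assay system: Wild-type mouse ABHD4 protein | Medium: HEPES pH 7.0 buffer, 150 mM NaCl, 0.01% Pluronic F-127 | Incubation: Enzyme–compound pre-incubation 45 min, then probe 60 min, both 25 °C | Technique: Fluorescence polarization with parallel and perpendicular emission, 525/598 nm | Evaluation: % inhibition of FP-Rh probe binding versus controls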
rCAG RNA binder: molecules binding r(CAG) RNA repeats; r(CAG) RNA repeat, TO-PRO-1 dye displacement fluorescence; inhibition, % at 3 µM; 370,000 tested, 1.3% active;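 active means inhibition above the plate cutoff, the mean of all test compounds on that plate plus 3 SD, cut at about 35% in these data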;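 further: 0% = DMSO alone and 100% = 100 µM mitoxantrone as full dye displacement; higher means more dye released from RNA so lower well fluorescence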
DAGLB inh: blocks human DAGLB lipase activity; Q8NCG7; HEK293T DAGLB membrane lysate, EnzChek fluorogenic substrate; inhibition, % at 5.17 µM; 340,000 tested, 0.059% active; in the data active means inhibition above about 34%;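 further: 0% = enzyme with vehicle and 100% = wells lacking enzyme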
IN multimer up: HIV-1 integrase multimerization activation, counter-screen; activation, % at 7.7 µM; AID 1053131; TR-FRET HIV-1 integrase multimerization, biochemical; 2,000 tested, 17% active; shares compounds with LEDGF integ inh; in the data active means activation above about 8.9%
TR-FRET interf: counter-screen for LEDGF/p75 integration inhibitors: TR-FRET optical interference | inhibition, % at 7.7 µM | 2,000 tested, under 10 active | shares compounds with LEDGF integ inh | TR-FRET optical interference counterscreen, HIV-1 IN multimerization;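 active means inhibition above the mean over all tested compounds plus 3 SD, which no compound reached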;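 further: 0% = integrase with antibodies and DMSO and 100% = antibodies without integrase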
IN-LEDGF confirm: LEDGF/p75-dependent HIV-1 integration inhibition, confirmation; shares compounds with LEDGF integ inh; TR-FRET LEDGF/p75-dependent HIV-1 integration, biochemical; inhibition, % at 3.7 µM; 2,000 tested, 36% active; AID 1053136; in the data active means inhibition above about 14%
* hit, by the source's call; nt = no result given; ! = not confirmed by another sample.

SMILES | LEDGF integ inh | HTRA1 inhibitor | PRMT1 FP inh | ABHD4 inh | rCAG RNA binder | DAGLB inh | IN multimer up | TR-FRET interf | IN-LEDGF confirm
Cc1onc(-c2ccccc2)c1C(=O)Nc1ccc(S(=O)(=O)Nc2nccs2)cc1 | 9.2 | -0.8 | -3.2 | -8.0 | 33.4 | 0.7 | nt | nt | nt
Cc1ccc(S(=O)(=O)NC2=C(N3CCN(c4ccccc4F)CC3)C(=O)c3ccccc3C2=O)cc1 | 15.2*! | 8.2 | 3.9 | 22.1 | 12.0 | 5.3 | -0.5 | 2.4 | 2.2
Cc1nnc(N/N=C/c2ccccc2F)n1N | 55.7* | 5.6 | 2.6 | 13.6 | 0.3 | -2.2 | 0.9 | -3.4 | -3.9
O=C(COC(=O)C1CCN(S(=O)(=O)c2ccc3c(c2)OCCO3)CC1)NC1CCS(=O)(=O)C1 (configuration not stated) | 81.0* | -3.9 | 1.7 | 3.6 | -0.7 | 2.6 | -0.2 | 1.3 | 1.4
COc1ccccc1Nc1nc(NCc2ccco2)c2ccccc2n1 | 2.4 | nt | -1.1 | 3.1 | 10.8 | nt | nt | nt | nt
Cn1c(=O)c2c(nc(SCc3ccc(C(=O)O)cc3)n2C)n(C)c1=O | 14.1* | 1.4 | -3.1 | -17.2 | 2.8 | -3.6 | -2.6 | 13.0 | 7.9
CCOc1ccc(CC(=O)N/N=C/c2cccnc2)cc1OCC | 69.8* | -0.6 | -1.5 | 4.4 | -3.2 | -1.4 | 1.9 | -9.6 | -0.3
O=C1C(=NO)CCc2ccccc21 | 29.4* | 25.9 | 7.8 | 21.9 | 8.8 | 1.4 | 3.2 | -11.5 | 26.5*
Cc1ccc2c(c1)c1c3n2CCN(C(=O)CN2CCN(C)CC2)C3CCC1 (configuration not stated) | -0.1 | 4.4 | -0.4 | 3.8 | 1.4 | 0.2 | nt | nt | nt
O=C(CCCN1C(=O)/C(=C/c2cccs2)SC1=S)NNC(=O)c1ccncc1 | -0.1 | 2.0 | -0.1 | 6.4 | 1.9 | 5.4 | nt | nt | nt
Cc1cc(C(=O)N/N=C/c2cccc(OC(=O)c3ccco3)c2)n[nH]1 | 1.3 | 4.7 | -0.5 | -6.5 | 0.1 | 1.1 | nt | nt | nt
CN(CC(=O)Nc1cc([N+](=O)[O-])ccc1Cl)Cc1ccc(Br)cc1 | 13.6* | -21.5 | 2.4 | 6.2 | 2.0 | -7.0 | 0.7 | -2.7 | -6.3
O=C(O)CCCC(=O)Nc1cccc(C(=O)Nc2ccccc2C(=O)O)c1 | 0.1 | -2.9 | 1.4 | 3.6 | 5.5 | 1.8 | nt | nt | nt
Cc1nc(NCCc2ccc(S(N)(=O)=O)cc2)c2c3c(sc2n1)CCC3 | 0.0 | -11.1 | 1.7 | 3.0 | 6.1 | 2.3 | nt | nt | nt
Cc1ccc(S(=O)(=O)Oc2ccc(/C=C(/NC(=O)c3ccccc3)C(=O)NCC(=O)O)cc2)cc1 | 1.4 | nt | 2.3 | -0.1 | 33.5 | nt | nt | nt | nt
Clc1ccc2nc(-c3ccccc3)c(Cc3ccccc3)n2c1 | 27.2* | -41.0 | 1.7 | 2.3 | 9.3 | -4.1 | -0.7 | 3.5 | -3.1
CCCCn1c(N)c(N(Cc2ccccc2OC)C(=O)C(C)Oc2ccc(Br)cc2)c(=O)[nH]c1=O (configuration not stated) | -1.7 | 0.4 | 0.2 | -5.5 | 3.8 | 4.0 | nt | nt | nt
COc1ccc(CSc2nnc(SCC(=O)Nc3ccc(S(N)(=O)=O)cc3)s2)cc1 | -2.6 | nt | 2.1 | -12.9 | 14.2 | nt | nt | nt | nt
COc1ccc(CCNC(=O)c2cc(Cl)nc3ccccc23)cc1 | 14.6* | 2.5 | 3.6 | 6.8 | -2.9 | -3.5 | 0.8 | -3.1 | -8.4
Fc1ccccc1-n1c(-c2ccc3ccccc3n2)n[nH]c1=S | 0.2 | -0.3 | 5.6 | -0.2 | 8.5 | 0.8 | nt | nt | nt
CCOc1ccc(C(=O)C(CN2CCOCC2)c2ccccc2)cc1 (configuration not stated) | 1.7 | -3.0 | 4.0 | 0.1 | -6.1 | 6.0 | nt | nt | nt
O=C(CSc1nnc(Cc2cccs2)n1C1CCCCC1)N1CCCc2ccccc21 | 13.5* | -17.7 | 1.5 | -2.6 | -10.6 | -0.7 | 0.6 | -3.0 | 3.3
O=[N+]([O-])c1cccc(-c2ccc(/C=N/NC(=S)Nc3ccccc3)o2)c1 | -2.3 | -3.4 | 0.2 | 10.8 | 33.2 | -1.8 | nt | nt | nt
COc1cccc(CNC(=O)[C@H]2CCCN2)c1 | -0.4 | nt | 0.3 | 3.1 | 1.1 | nt | nt | nt | nt
CCCCCc1c(O)nc(SCC(=O)NCC2CCCO2)[nH]c1=O (configuration not stated) | 34.1* | -3.6 | 1.4 | 5.1 | -2.6 | 0.4 | 1.0 | -4.8 | 4.4
SMILES | LEDGF integ inh | HTRA1 inhibitor | PRMT1 FP inh | ABHD4 inh | rCAG RNA binder | DAGLB inh | IN multimer up | TR-FRET interf | IN-LEDGF confirm
COc1cccc(C(O)c2nc(-c3ccc(OC)nc3)cs2)c1 (configuration not stated) | 0.2 | nt | 3.2 | 0.2 | -0.6 | nt | nt | nt | nt
O=S(=O)(O)c1cc(O)c2cc(Nc3ccccc3)ccc2c1 | 16.3* | 27.3 | nt | 65.5* | 43.0* | 6.0 | 40.6* | -145.4 | 43.6*
COC(=O)c1ccc(S(=O)(=O)NCc2cccc(OC)c2)n1C | -0.9 | -0.4 | -0.3 | -0.8 | -0.7 | 1.1 | nt | nt | nt
COc1ccccc1S(=O)(=O)N(C)C[C@H]1OCc2cnnn2CCCC(=O)N([C@@H](C)CO)C[C@@H]1C | 53.2* | 1.6 | 1.6 | 1.0 | 3.0 | 1.8 | 0.0 | -0.1 | -16.6
O=C(CSc1ccc2c(c1)OCCO2)Nc1ccc(Br)cn1 | 4.0 | -9.7 | 12.2 | 3.6 | -3.0 | -9.2 | nt | nt | nt
CCCN(CCC)C(=S)NC(=O)c1ccc(-c2ccccc2)cc1 | 25.8* | -10.8 | 0.4 | 4.5 | 2.1 | -6.3 | 1.5 | -7.5 | 34.9*
O=C(c1cc(-c2cccc(O)c2)on1)N1CCCCCC1 | 46.9* | -1.1 | -3.3 | -2.9 | -0.4 | -1.2 | -0.3 | 1.4 | -2.7
Cc1nnc(N/N=C/c2ccccc2C(F)(F)F)n1N | 45.3* | 3.7 | 1.0 | -1.6 | 0.8 | -0.9 | -0.3 | 0.8 | 2.7
C/C(C=Nn1c(-c2ccc(F)cc2)n[nH]c1=S)=C/c1ccco1 | 14.6* | nt | 18.1 | 14.2 | 33.9 | nt | -0.3 | 1.4 | 9.4
O=C(O)c1cccc(Cl)n1 | 82.8* | 3.1 | -4.0 | -2.6 | -0.5 | -1.3 | 1.6 | -8.1 | -4.5
S=c1[nH]nc(-c2ccccc2)n1/N=C/C=C/c1ccco1 | 13.9* | 13.5 | 10.4 | 26.8 | 28.0 | 1.6 | 0.9 | -4.5 | 16.1*
CC(=O)Oc1cccc(C2C3=C(CC(C)(C)CC3=O)Nc3ccccc3N2C(C)=O)c1 (configuration not stated) | 1.1 | 2.1 | -4.8 | 4.6 | -5.4 | -1.6 | nt | nt | nt
NC(=O)CC(NC(=O)Cc1ccc(Br)cc1)c1ccc(NCCN2CCOCC2)c([N+](=O)[O-])c1 (configuration not stated) | 0.1 | -2.3 | -1.3 | -2.5 | 0.1 | 0.0 | nt | nt | nt
CN1C(C(=O)Nc2cccc(O)c2)=CC(c2ccco2)=NS1(=O)=O | -0.9 | -0.7 | 3.4 | 3.2 | 5.3 | -0.9 | nt | nt | nt
